Laboratory results taken from PubChem BioAssay AID2307 (NMMLSC, 2010).

Each compound was assayed against Regulator of G-protein signaling 8 (Homo sapiens) (UniProt P57771) (assay: small molecules altering RGS8 binding of Galphao – biochemical, multiplex bead flow cytometry, SAR compounds, SAR follow-up (AID 2307)). Settings: bead-based flow cytometry, AF488-Galphao binding to RGS8.
Summary of the method: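 System: Biotinylated human RGS8 captured on streptavidin beads, multiplexed bead sets | Medium: HEPES, NaCl, Lubrol and BSA buffer at pH 8.0 | Times: Bead–Galphao binding for 30–90 min at room temperature | Technique: Flow cytometry, median green bead fluorescence at 530 nm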

Chain of Regulator of G-protein signaling 8 (Homo sapiens) (P57771 whole entry, looked up): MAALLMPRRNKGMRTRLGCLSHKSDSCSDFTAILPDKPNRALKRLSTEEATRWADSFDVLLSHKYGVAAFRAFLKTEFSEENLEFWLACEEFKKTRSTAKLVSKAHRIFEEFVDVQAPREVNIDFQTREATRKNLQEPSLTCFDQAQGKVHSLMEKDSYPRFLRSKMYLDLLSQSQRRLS

Row | Compound | EC50
1 | NS(=O)(=O)c1ccc(N/N=C/c2ccc(O)c(O)c2O)c([N+](=O)[O-])c1 | 29 nM

Same assay, conditions: bead-based flow cytometry, AF488-Galphao binding to RGS8; measured here: Ki calculated from EC50

Row | Compound | Ki
2 | Cc1cccc(N2CCN(C(=O)COc3nsc4nc(C)cc(C)c34)CC2C)c1 (stereo not given) | 2640 nM
3 | CCC(=O)NC(c1ccc(C)cc1)c1cc([N+](=O)[O-])c2cccnc2c1O (stereo not given) | 3590 nM
4 | CC1(C)OC(=O)C(=Cc2ccc(-c3ccc(S(N)(=O)=O)cc3)o2)C(=O)O1 | 580 nM
5 | COc1ccc(C2=CC(=O)C=CC2=O)cc1 | 150 nM
6 | COC(=O)CCC(=O)Nc1sc(C)c(C)c1C(N)=O | 700 nM
7 | Cc1cc(Cl)ccc1N=c1ssnc1Cl | 110 nM
8 | CN=c1scc(C)n1/N=C/c1ccc(O)c(O)c1O | 260 nM
9 | CC(=O)OCCCNc1cc(Sc2nc3ccccc3s2)c2nonc2c1[N+](=O)[O-] | 70 nM
10 | CCN=c1scc(C)n1/N=C/c1ccc(O)c(O)c1O | 470 nM
11 | CCOC(=O)c1sc(NC(=O)CSc2nnc(Cc3ccccc3)o2)c(C#N)c1C | 150 nM
12 | O=C(Cc1csc(N2CCOCC2)n1)N/N=C/c1ccc(O)c(O)c1O | 320 nM
13 | Cc1[nH]n(-c2ccccc2)c(=S)c1C=NCCCN=Cc1c(C)[nH]n(-c2ccccc2)c1=S | 430 nM
14 | O=C1C(Cl)=C(N2CCCCC2)C(=O)C(Cl)=C1c1cnc(N2CCCCC2)s1 | 60 nM
15 | NS(=O)(=O)c1ccc(N/N=C/c2ccc(O)c(O)c2O)c([N+](=O)[O-])c1 | 20 nM
16 | O=C(NCCCN1CCOCC1)c1sc2cc([N+](=O)[O-])ccc2c1Cl | 470 nM
17 | O=c1c2ccccc2sn1-c1ccc(S(=O)(=O)N2CCCC2)cc1 | 20 nM
18 | CCN(CC)S(=O)(=O)c1cccc(-c2n[nH]c(=S)n2/N=C/c2ccc(C(=O)OC)cc2)c1 | 2590 nM
19 | CN1CCN(C2=C(Cl)C(=O)C(c3cnc(N4CCCCC4)s3)=C(Cl)C2=O)CC1 | 20 nM
20 | O=C(COc1ccccc1C(=O)N/N=C/c1ccc(O)c(O)c1)N/N=C/c1ccc(O)c(O)c1 | 100 nM
21 | Cc1[nH]n(-c2ccccc2)c(=S)c1C=Nc1cccc([N+](=O)[O-])c1 | 180 nM
22 | Nc1c(C(=O)NCC2CCCO2)sc2nc3c(c(-c4ccco4)c12)CC/C3=C/c1ccco1 (stereo not given) | 400 nM
23 | CC(NC(=O)c1sc2cc([N+](=O)[O-])ccc2c1Cl)C(C)(C)C (stereo not given) | 170 nM
24 | CCN(CC)S(=O)(=O)c1cccc(C(=O)N/N=C/c2ccc(O)c(O)c2O)c1 | 340 nM
25 | Cc1cccc(N2CCN(C(=O)Cn3sc4nc(C)cc(C)c4c3=O)CC2C)c1 (stereo not given) | 460 nM
